From ChEMBL document CHEMBL4118253, “Expedient synthesis and biological evaluation of alkenyl acyclic nucleoside phosphonate prodrugs” (Bioorg Med Chem, 2018)

How the values were obtained:
Influenza A virus [1] = assay: Antiviral activity against Influenza A virus H1N1 infected in MDCK cells assessed as inhibition of virus-induced visual cytopathicity; assay type: functional, organism-based
Human alphaherpesvirus 3 [2] = assay: Antiviral activity against thymidine kinase expressing Varicella-Zoster virus infected in HEL cells assessed as reduction in virus plaque formation; assay type: functional, organism-based; settings: Human alphaherpesvirus 3, HEL
Influenza A virus [3] = assay: Antiviral activity against Influenza A virus H1N1 infected in MDCK cells assessed as inhibition of virus-induced cytopathicity by MTS assay; assay type: functional, organism-based
Sindbis virus = assay: Antiviral activity against Sindbis Virus infected in African green monkey Vero cells assessed as inhibition of virus-induced cytopathicity; assay type: functional, organism-based
Influenza A virus H3N2 [4] = assay: Antiviral activity against Influenza A virus H3N2 infected in MDCK cells assessed as inhibition of virus-induced visual cytopathicity; assay type: functional, organism-based
[5] = Cytotoxicity against HEL cells assessed as alteration of cell morphology by microscopic analysis; assay type: cell-based; settings: human
Procedure, shortened: (§1)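 The value is the minimal cytotoxic concentration (MCC), the lowest concentration that causes a microscopically visible change in cell morphology. It was read in the same HEL or Vero cell cultures used for the antiviral tests.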

Influenza A virus H3N2 [6] = assay: Antiviral activity against Influenza A virus H3N2 infected in MDCK cells assessed as inhibition of virus-induced cytopathicity by MTS assay; assay type: functional, organism-based
Influenza B virus [7] = assay: Antiviral activity against Influenza B virus infected in MDCK cells assessed as inhibition of virus-induced visual cytopathicity; assay type: functional, organism-based
Human coronavirus 229E = assay: Antiviral activity against Human coronavirus 229E infected in HEL cells assessed as inhibition of virus-induced cytopathicity; assay type: functional, organism-based
[8] = system: Vesicular stomatitis virus; assay: Antiviral activity against Vesicular stomatitis virus infected in human HeLa cells assessed as inhibition of virus-induced cytopathicity; assay type: functional, organism-based
[9] = Cytotoxicity against MDCK cells assessed as alteration of cell morphology by microscopic analysis; assay type: cell-based, Canis lupus familiaris; settings: dog
Vaccinia virus = assay: Antiviral activity against Vaccinia virus infected in HEL cells assessed as inhibition of virus-induced cytopathicity; assay type: functional, organism-based; settings: Orthopoxvirus vaccinia
Influenza B virus [10] = assay: Antiviral activity against Influenza B virus infected in MDCK cells assessed as inhibition of virus-induced cytopathicity by MTS assay; assay type: functional, organism-based
Human alphaherpesvirus 1 [11] = assay: Antiviral activity against Herpes simplex virus 1 KOS infected in HEL cells assessed as inhibition of virus-induced cytopathicity; assay type: functional, organism-based; settings: Human alphaherpesvirus 1, KOS
Human adenovirus 2 = assay: Antiviral activity against Adenovirus 2 infected in HEL cells assessed as inhibition of virus-induced cytopathicity; assay type: functional, organism-based; settings: Human mastadenovirus C
Human alphaherpesvirus 3 [12] = assay: Antiviral activity against thymidine kinase deficient Varicella-Zoster virus infected in HEL cells assessed as reduction in virus plaque formation; assay type: functional, organism-based; settings: Human alphaherpesvirus 3, HEL
Punta Toro virus = assay: Antiviral activity against Punta Toro virus infected in African green monkey Vero cells assessed as inhibition of virus-induced cytopathicity; assay type: functional, organism-based
Human respirovirus 3 = assay: Antiviral activity against Parainfluenza virus 3 infected in human HeLa cells assessed as inhibition of virus-induced cytopathicity; assay type: functional, organism-based; settings: Human respirovirus 3, HeLa
Yellow fever virus = assay: Antiviral activity against Yellow fever virus infected in African green monkey Vero cells assessed as inhibition of virus-induced cytopathicity; assay type: functional, organism-based
[13] = system: Mammalian orthoreovirus 1; assay: Antiviral activity against Reovirus-1 infected in human HeLa cells assessed as inhibition of virus-induced cytopathicity; assay type: functional, organism-based; settings: Mammalian orthoreovirus 1, HeLa
Human betaherpesvirus 5 [14] = assay: Antiviral activity against Human cytomegalovirus AD169 infected in HEL cells assessed as inhibition of virus-induced cytopathicity; assay type: functional, organism-based; settings: Human betaherpesvirus 5, AD169, HEL
[15] = Cytotoxicity against African green monkey Vero cells assessed as alteration of cell morphology by microscopic analysis; assay type: cell-based; settings: chlorocebus sabaeus; procedure, shortened: as §1
Coxsackievirus B4 = assay: Antiviral activity against Coxsackie virus B4 infected in African green monkey Vero cells assessed as inhibition of virus-induced cytopathicity; assay type: functional, organism-based; settings: Enterovirus B
Human alphaherpesvirus 1 [16] = assay: Antiviral activity against acyclovir-resistant thymidine kinase deficient Herpes simplex virus 1 KOS infected in HEL cells assessed as inhibition of virus-induced cytopathicity; assay type: functional, organism-based; settings: Human alphaherpesvirus 1, KOS
Human alphaherpesvirus 2 = assay: Antiviral activity against Herpes simplex virus 2 G infected in HEL cells assessed as inhibition of virus-induced cytopathicity; assay type: functional, organism-based; settings: Human alphaherpesvirus 2, strain G
[17] = system: Respiratory syncytial virus; assay: Antiviral activity against Respiratory syncytial virus infected in human HeLa cells assessed as inhibition of virus-induced cytopathicity; assay type: functional, organism-based
[18] = Cytotoxicity against human HeLa cells assessed as alteration of cell morphology by microscopic analysis; assay type: cell-based
Human betaherpesvirus 5 [19] = assay: Antiviral activity against Human cytomegalovirus Davis infected in HEL cells assessed as inhibition of virus-induced cytopathicity; assay type: functional, organism-based; settings: Human betaherpesvirus 5, Davis

Structure (SMILES) | EC50 (Influenza A virus [1]) [µM] | EC50 (Human alphaherpesvirus 3 [2]) [µM] | EC50 (Influenza A virus [3]) [µM] | EC50 (Sindbis virus) [µM] | EC50 (Influenza A virus H3N2 [4]) [µM] | MCC [5] [µM] | EC50 (Influenza A virus H3N2 [6]) [µM] | EC50 (Influenza B virus [7]) [µM] | EC50 (Human coronavirus 229E) [µM] | EC50 [8] [µM] | MCC [9] [µM] | EC50 (Vaccinia virus) [µM] | EC50 (Influenza B virus [10]) [µM] | EC50 (Human alphaherpesvirus 1 [11]) [µM] | EC50 (Human adenovirus 2) [µM] | EC50 (Human alphaherpesvirus 3 [12]) [µM] | EC50 (Punta Toro virus) [µM] | EC50 (Human respirovirus 3) [µM] | EC50 (Yellow fever virus) [µM] | EC50 [13] [µM] | further results
C/C(=C\CP(=O)(N[C@@H](C)C(=O)OCc1ccccc1)Oc1cccc2ccccc12)Cn1cc(C)c(=O)[nH]c1=O (some centres undefined) | > 100 | 34.2 | > 100 | > 100 | > 100 | > 100 | > 100 | > 100 | > 100 | > 100 | > 100 | > 100 | > 100 | > 100 | > 100 | 55.3 | > 100 | > 100 | > 100 | > 100 | EC50 (Human betaherpesvirus 5 [14]): > 100 µM; MCC [15]: > 100 µM; EC50 (Coxsackievirus B4): > 100 µM; EC50 (Human alphaherpesvirus 1 [16]): > 100 µM; EC50 (Human alphaherpesvirus 2): > 100 µM; EC50 [17]: > 100 µM; MCC [18]: > 100 µM; EC50 (Human betaherpesvirus 5 [19]): > 100 µM
C/C(=C/CP(=O)(N[C@@H](C)C(=O)OC(C)C)Oc1cccc2c1CCCC2)Cn1ccc(=O)[nH]c1=O (some centres undefined) | > 100 | 58.5 | 100 | > 100 | > 100 | 100 | > 100 | > 100 | > 100 | > 100 | 100 | > 100 | > 100 | > 100 | > 100 | 100 | > 100 | > 100 | > 100 | > 100 | EC50 (Human betaherpesvirus 5 [14]): > 20 µM; MCC [15]: > 100 µM; EC50 (Coxsackievirus B4): > 100 µM; EC50 (Human alphaherpesvirus 1 [16]): > 100 µM; EC50 (Human alphaherpesvirus 2): > 100 µM; EC50 [17]: > 100 µM; MCC [18]: > 100 µM; EC50 (Human betaherpesvirus 5 [19]): 54.7 µM
C/C(=C/CP(=O)(N[C@@H](C)C(=O)OC(C)C)Oc1cccc2ccccc12)Cn1cc(C)c(=O)[nH]c1=O (some centres undefined) | > 100 | 39.9 | > 100 | > 100 | > 100 | 100 | > 100 | > 100 | > 100 | > 100 | 100 | > 100 | > 100 | > 100 | > 100 | 41.6 | > 100 | > 100 | > 100 | > 100 | EC50 (Human betaherpesvirus 5 [14]): > 20 µM; MCC [15]: ≥ 20 µM; EC50 (Coxsackievirus B4): > 100 µM; EC50 (Human alphaherpesvirus 1 [16]): > 100 µM; EC50 (Human alphaherpesvirus 2): > 100 µM; EC50 [17]: > 100 µM; MCC [18]: ≥ 20 µM; EC50 (Human betaherpesvirus 5 [19]): 44.7 µM
C/C(=C\CP(=O)(N[C@@H](C)C(=O)OCc1ccccc1)Oc1cccc2c1CCCC2)Cn1cc(C)c(=O)[nH]c1=O (some centres undefined) | > 100 | 50.2 | > 100 | > 100 | > 100 | > 100 | > 100 | > 100 | > 100 | > 100 | > 100 | > 100 | > 100 | > 100 | > 100 | 47.2 | > 100 | > 100 | > 100 | > 100 | EC50 (Human betaherpesvirus 5 [14]): > 100 µM; MCC [15]: ≥ 100 µM; EC50 (Coxsackievirus B4): > 100 µM; EC50 (Human alphaherpesvirus 1 [16]): > 100 µM; EC50 (Human alphaherpesvirus 2): > 100 µM; EC50 [17]: > 100 µM; MCC [18]: ≥ 100 µM; EC50 (Human betaherpesvirus 5 [19]): > 100 µM
C/C(=C/CP(=O)(N[C@@H](C)C(=O)OC(C)C)Oc1cccc2c1CCCC2)Cn1cc(C)c(=O)[nH]c1=O (some centres undefined) | > 100 | > 20 | > 100 | 45 | > 100 | 100 | > 100 | > 100 | > 100 | > 100 | 100 | > 100 | > 100 | > 100 | > 100 | > 20 | 45 | > 100 | 58 | > 100 | MCC [15]: > 100 µM; EC50 (Coxsackievirus B4): 58 µM; EC50 (Human alphaherpesvirus 1 [16]): > 100 µM; EC50 (Human alphaherpesvirus 2): > 100 µM; EC50 [17]: > 100 µM; MCC [18]: > 100 µM; EC50 (Human betaherpesvirus 5 [19]): > 20 µM
